Results from ChEMBL document CHEMBL4177603 (Bioorg Med Chem Lett, 2017).
pIC50: −log10 of the molar value.

Key:
[1] = Protein binding in human plasma assessed as fraction unbound; assay type: ADME, cell-free
[2] = Clearance in dog plasma at 0.3 mg/kg, iv via infusion for 0.5 hrs; assay type: ADME, organism-based, Canis lupus familiaris
[3] = Biliary clearance in rat at 0.3 mg/kg, iv via infusion for 1 hr; assay type: ADME, organism-based, Bile; conditions: in vivo
[4] = Renal clearance in rat at 0.3 mg/kg, iv via infusion for 1 hr; assay type: ADME, organism-based, Kidney; conditions: in vivo
[5] = Protein binding in dog plasma assessed as fraction unbound at 2 uM; assay type: ADME, cell-free, Canis lupus familiaris
Rattus norvegicus [6] = species on record: Rattus norvegicus; experiment: Displacement of [3H]GABA from rat brain GABA transporter at 10 uM after 30 mins by scintillation counting method
[7] = Unbound clearance rat plasma at 0.3 mg/kg, iv via infusion for 1 hr; assay type: ADME, organism-based; conditions: in vivo
[8] = target: Sodium channel protein type 1 subunit alpha (Homo sapiens, UniProt P35498); experiment: Inhibition of human Nav1.1 expressed in HEK cells by patch clamp electrophysiology method; assay type: cell-based
[9] = target: T1, Muscarinic acetylcholine receptor M1 (Homo sapiens) (UniProt P11229); experiment: Displacement of [3H]pirenzepine from recombinant human M1 receptor at 10 uM after 60 mins by scintillation counting method
T1 sequence (whole entry): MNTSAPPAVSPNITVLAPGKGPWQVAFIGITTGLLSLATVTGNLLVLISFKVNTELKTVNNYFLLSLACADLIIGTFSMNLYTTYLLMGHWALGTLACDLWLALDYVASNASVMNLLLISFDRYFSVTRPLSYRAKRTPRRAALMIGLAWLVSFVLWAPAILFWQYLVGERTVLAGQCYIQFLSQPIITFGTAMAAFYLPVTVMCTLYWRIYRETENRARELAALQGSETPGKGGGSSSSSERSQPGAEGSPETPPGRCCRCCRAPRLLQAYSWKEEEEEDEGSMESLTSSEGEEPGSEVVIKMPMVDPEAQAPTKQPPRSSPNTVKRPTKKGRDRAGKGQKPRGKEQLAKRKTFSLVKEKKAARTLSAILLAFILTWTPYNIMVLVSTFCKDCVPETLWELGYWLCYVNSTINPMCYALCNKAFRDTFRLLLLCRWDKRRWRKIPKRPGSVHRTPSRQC

[10] = target: Sodium channel protein type 10 subunit alpha (Homo sapiens, UniProt Q9Y5Y9); experiment: Inhibition of human Nav1.8 expressed in HEK cells by automated patchXpress electrophysiology method; assay type: cell-based
Homo sapiens [11] = species on record: Homo sapiens; experiment: Inhibition of sodium channel site2 (unknown origin) at 10 uM by radioligand binding assay relative to control
[12] = Clearance in rat blood at 0.3 mg/kg, iv via infusion for 1 hr; assay type: ADME, organism-based; conditions: whole blood
Summary of the method: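 Blood clearance was calculated from the measured plasma clearance and the measured blood:plasma ratio.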

[13] = Drug recovery in bile duct-cannulated rat bile at 0.3 mg/kg, iv via infusion for 1 hr; assay type: ADME, organism-based; conditions: read-out: Drug recovery
[14] = target: T2, Alpha-1A adrenergic receptor (Homo sapiens) (UniProt P35348); experiment: Antagonist activity at recombinant human alpha1a receptor expressed in CHOK1 cells assessed as inhibition of epinephrine-induced calcium flux at 10 uM by fluorescence assay relative to control; assay type: functional, cell-based
T2 sequence (whole entry): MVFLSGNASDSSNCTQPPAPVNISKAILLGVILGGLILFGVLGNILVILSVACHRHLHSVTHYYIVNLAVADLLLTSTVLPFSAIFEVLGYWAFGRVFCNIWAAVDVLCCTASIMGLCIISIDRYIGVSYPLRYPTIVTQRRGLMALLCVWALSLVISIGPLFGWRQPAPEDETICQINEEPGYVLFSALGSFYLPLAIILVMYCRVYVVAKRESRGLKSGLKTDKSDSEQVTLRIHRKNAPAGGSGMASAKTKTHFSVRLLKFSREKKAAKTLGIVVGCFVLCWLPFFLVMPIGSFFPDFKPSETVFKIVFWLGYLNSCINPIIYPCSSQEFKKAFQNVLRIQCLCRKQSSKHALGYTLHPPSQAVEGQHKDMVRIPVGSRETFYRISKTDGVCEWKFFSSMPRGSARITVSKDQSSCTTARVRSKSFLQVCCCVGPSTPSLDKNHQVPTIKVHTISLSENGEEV

[15] = Protein binding in dog plasma assessed as fraction unbound; assay type: ADME, cell-free, Canis lupus familiaris
[16] = target: T1, Muscarinic acetylcholine receptor M1 (Homo sapiens); experiment: Agonist activity at human M1 receptor expressed in CHOK1 cells assessed as increase in calcium flux at 10 uM by fluorimetric method relative to control; assay type: functional, cell-based
Homo sapiens [17] = species on record: Homo sapiens; experiment: Inhibition of GABA-A receptor benzodiazepine site (unknown origin) at 10 uM by radioligand binding assay relative to control
[18] = target: 3',5'-cyclic-AMP phosphodiesterase 4D (Homo sapiens) (UniProt Q08499); experiment: Inhibition of recombinant human PDE4D2 at 10 uM using [3H]cAMP as substrate measured after 20 mins by scintillation counting method relative to control
Chain of 3',5'-cyclic-AMP phosphodiesterase 4D (Homo sapiens) (Q08499 whole entry): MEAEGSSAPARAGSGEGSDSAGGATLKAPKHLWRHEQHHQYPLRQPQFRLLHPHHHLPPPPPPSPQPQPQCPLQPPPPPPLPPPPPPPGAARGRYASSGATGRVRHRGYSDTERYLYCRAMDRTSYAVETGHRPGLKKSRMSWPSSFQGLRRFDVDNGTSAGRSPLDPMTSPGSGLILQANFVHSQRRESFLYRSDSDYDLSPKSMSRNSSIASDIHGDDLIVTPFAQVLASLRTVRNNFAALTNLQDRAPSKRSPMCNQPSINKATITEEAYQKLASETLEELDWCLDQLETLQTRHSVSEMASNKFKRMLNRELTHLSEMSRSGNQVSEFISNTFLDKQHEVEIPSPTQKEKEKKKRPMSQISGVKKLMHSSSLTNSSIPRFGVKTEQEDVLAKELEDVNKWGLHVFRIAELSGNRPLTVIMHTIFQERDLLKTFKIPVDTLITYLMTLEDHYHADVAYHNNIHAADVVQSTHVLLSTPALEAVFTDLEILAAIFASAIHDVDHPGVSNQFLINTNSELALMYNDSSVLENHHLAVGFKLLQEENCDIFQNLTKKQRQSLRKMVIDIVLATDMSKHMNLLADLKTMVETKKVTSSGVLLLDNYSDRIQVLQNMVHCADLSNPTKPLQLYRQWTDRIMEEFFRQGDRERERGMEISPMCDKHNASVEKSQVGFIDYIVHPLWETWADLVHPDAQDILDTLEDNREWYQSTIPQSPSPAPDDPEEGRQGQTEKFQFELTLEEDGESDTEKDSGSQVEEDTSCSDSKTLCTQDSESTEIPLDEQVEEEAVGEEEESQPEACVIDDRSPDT

monoamine oxidase = monoamine oxidase (Homo sapiens, UniProt P21397+P27338); experiment: Inhibition of monoamine oxidase (unknown origin) at 10 uM relative to control; assay type: protein assay
[19] = target: Delta-type opioid receptor (Homo sapiens) (UniProt P41143); experiment: Agonist activity at human DOR expressed in Chem1 cells assessed as increase in calcium flux at 10 uM by fluorimetric method relative to control; assay type: functional, cell-based
Chain of Delta-type opioid receptor (Homo sapiens) (P41143 whole entry): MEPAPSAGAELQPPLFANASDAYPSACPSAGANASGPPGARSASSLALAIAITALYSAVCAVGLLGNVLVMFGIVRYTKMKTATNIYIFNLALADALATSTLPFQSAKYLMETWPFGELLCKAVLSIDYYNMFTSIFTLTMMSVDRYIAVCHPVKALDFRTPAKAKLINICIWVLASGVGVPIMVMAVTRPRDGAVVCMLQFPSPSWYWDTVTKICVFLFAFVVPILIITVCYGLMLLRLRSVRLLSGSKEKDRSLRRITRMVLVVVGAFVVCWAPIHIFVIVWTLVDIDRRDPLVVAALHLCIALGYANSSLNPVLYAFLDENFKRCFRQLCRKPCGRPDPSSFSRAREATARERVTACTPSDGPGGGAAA

[20] = target: Mu-type opioid receptor (Homo sapiens) (UniProt P35372); experiment: Displacement of [3H]DAMGO from recombinant human MOR at 10 uM after 120 mins by scintillation counting method
Chain of Mu-type opioid receptor (Homo sapiens) (P35372 whole entry): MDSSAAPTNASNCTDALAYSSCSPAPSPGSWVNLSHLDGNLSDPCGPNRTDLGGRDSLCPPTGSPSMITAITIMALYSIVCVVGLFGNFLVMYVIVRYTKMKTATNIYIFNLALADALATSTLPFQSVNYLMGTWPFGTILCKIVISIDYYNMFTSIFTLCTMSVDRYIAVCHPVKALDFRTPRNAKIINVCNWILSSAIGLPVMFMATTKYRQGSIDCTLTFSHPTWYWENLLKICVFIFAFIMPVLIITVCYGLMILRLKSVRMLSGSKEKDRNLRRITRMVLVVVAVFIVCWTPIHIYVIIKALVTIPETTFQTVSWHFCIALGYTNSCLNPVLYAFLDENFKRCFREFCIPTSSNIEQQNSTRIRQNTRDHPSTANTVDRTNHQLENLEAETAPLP

[21] = target: Alpha-2A adrenergic receptor (Homo sapiens) (UniProt P08913); experiment: Agonist activity at recombinant human alpha2a receptor at 10 uM relative to control; assay type: functional
Chain of Alpha-2A adrenergic receptor (Homo sapiens) (P08913 whole entry): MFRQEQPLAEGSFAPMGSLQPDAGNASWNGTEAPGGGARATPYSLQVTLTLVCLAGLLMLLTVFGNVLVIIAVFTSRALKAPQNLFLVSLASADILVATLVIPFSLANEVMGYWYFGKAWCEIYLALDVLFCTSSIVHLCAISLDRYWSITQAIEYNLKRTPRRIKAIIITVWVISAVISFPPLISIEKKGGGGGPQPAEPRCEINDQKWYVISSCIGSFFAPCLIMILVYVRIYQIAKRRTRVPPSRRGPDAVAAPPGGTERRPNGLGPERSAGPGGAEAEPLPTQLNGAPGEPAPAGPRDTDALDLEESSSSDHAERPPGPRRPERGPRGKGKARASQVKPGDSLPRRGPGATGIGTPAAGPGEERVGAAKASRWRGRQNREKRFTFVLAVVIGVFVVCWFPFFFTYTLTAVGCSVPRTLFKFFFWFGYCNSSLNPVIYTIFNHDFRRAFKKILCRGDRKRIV

[22] = target: Acetylcholinesterase (Homo sapiens) (UniProt P22303); experiment: Inhibition of recombinant human AChE at 10 uM using acetylthiocholine as substrate measured after 30 mins by spectrophotometric method relative to control
Chain of Acetylcholinesterase (Homo sapiens) (P22303 whole entry): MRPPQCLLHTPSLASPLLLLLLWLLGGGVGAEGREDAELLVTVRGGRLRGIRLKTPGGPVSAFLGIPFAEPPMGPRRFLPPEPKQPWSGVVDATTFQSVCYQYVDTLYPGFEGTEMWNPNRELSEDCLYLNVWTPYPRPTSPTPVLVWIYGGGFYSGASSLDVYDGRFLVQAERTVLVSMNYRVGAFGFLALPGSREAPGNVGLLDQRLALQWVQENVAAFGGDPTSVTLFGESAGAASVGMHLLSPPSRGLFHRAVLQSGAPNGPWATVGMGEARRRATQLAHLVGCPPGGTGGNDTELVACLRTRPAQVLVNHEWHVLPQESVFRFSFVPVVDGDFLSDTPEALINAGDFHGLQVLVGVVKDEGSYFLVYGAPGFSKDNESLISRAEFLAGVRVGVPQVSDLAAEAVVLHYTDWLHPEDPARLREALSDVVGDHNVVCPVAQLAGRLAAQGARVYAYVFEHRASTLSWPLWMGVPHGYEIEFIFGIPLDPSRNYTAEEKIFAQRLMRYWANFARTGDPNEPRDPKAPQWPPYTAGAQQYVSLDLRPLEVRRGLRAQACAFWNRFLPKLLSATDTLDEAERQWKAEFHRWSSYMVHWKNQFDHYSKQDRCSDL

[23] = target: 5-hydroxytryptamine receptor 1A (Homo sapiens) (UniProt P08908); experiment: Agonist activity at human 5-HT1A receptor expressed in mouse BA/F3 cells assessed as increase in calcium flux at 10 uM by fluorimetric method relative to control; assay type: functional, cell-based
Chain of 5-hydroxytryptamine receptor 1A (Homo sapiens) (P08908 whole entry): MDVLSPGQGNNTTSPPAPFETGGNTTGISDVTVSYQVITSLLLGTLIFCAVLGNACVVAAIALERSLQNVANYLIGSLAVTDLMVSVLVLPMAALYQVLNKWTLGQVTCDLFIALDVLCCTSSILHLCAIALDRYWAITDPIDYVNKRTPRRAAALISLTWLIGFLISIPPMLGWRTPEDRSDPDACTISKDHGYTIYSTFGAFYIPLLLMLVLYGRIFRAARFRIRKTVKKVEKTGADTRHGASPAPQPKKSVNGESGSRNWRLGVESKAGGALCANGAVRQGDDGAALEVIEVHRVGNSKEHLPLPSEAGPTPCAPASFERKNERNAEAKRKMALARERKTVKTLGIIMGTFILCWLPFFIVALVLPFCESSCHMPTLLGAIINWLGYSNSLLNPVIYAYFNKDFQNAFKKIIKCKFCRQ

[24] = Protein binding in rat plasma assessed as fraction unbound at 2 uM; assay type: ADME, cell-free
[25] = target: Sodium-dependent serotonin transporter (Homo sapiens) (UniProt P31645); experiment: Displacement of [3H]imipramine from recombinant human […] at 10 uM after 60 mins by scintillation counting method
Chain of Sodium-dependent serotonin transporter (Homo sapiens) (P31645 whole entry, looked up): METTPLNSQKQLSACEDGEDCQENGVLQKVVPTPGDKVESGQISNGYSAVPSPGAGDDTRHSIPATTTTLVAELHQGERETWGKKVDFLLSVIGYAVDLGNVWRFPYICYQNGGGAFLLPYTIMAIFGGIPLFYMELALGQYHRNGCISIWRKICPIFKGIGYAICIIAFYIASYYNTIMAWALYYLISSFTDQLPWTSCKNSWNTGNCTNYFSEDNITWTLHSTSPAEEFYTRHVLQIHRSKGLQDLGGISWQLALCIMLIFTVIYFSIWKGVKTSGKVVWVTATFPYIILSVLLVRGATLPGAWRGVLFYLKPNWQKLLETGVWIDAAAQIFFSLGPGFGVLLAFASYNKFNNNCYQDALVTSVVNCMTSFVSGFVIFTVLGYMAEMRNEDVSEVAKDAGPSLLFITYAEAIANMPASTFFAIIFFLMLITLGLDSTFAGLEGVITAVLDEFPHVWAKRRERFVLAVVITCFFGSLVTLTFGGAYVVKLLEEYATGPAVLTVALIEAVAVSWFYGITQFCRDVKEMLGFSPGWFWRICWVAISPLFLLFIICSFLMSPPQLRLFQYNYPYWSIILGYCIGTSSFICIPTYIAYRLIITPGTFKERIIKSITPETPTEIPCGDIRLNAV

[26] = Protein binding in mouse plasma assessed as fraction unbound; assay type: ADME, cell-free
[27] = target: Muscarinic acetylcholine receptor M2 (Homo sapiens) (UniProt P08172); experiment: Antagonist activity at recombinant human M2 receptor expressed in CHOK1 cells assessed as inhibition of acetylcholine-induced cAMP accumulation at 10 uM measured after 10 mins by HTRF assay relative to control; assay type: functional, cell-based
Chain of Muscarinic acetylcholine receptor M2 (Homo sapiens) (P08172 whole entry, the tested form may be a part): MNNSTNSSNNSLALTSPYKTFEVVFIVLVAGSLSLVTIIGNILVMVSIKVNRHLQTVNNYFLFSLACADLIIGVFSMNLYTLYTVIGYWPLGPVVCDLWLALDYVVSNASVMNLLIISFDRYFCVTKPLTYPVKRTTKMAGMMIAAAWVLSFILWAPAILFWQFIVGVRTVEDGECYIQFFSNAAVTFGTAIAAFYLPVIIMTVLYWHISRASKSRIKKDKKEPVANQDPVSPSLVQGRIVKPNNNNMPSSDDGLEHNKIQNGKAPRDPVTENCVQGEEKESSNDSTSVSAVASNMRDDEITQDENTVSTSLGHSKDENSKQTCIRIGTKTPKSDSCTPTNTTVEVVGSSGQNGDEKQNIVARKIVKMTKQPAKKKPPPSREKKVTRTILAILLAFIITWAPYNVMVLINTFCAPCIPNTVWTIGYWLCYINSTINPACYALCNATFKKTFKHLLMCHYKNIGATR

[28] = Half-life in rat at 0.3 mg/kg, iv via infusion for 1 hr; assay type: ADME, organism-based; conditions: in vivo
[29] = target: Beta-1 adrenergic receptor (Homo sapiens) (UniProt P08588); experiment: Agonist activity at recombinant human beta1 receptor expressed in HEK293 cells assessed as increase in cAMP accumulation at 10 uM after 30 mins by HTRF assay relative to control; assay type: functional, cell-based
Chain of Beta-1 adrenergic receptor (Homo sapiens) (P08588 whole entry, looked up): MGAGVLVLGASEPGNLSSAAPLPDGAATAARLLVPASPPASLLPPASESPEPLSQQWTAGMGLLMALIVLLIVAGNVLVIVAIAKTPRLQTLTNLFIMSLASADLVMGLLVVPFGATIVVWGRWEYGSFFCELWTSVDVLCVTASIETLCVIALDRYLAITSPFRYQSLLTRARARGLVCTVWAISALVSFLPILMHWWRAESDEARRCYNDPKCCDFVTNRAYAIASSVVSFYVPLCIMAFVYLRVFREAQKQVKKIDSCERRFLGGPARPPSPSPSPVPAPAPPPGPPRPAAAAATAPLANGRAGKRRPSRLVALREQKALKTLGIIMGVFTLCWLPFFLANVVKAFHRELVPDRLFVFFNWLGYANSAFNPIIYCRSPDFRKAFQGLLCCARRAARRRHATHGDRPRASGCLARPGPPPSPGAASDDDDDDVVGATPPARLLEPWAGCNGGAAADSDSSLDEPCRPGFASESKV

Rattus norvegicus [30] = species on record: Rattus norvegicus; experiment: Displacement of [3H]nitrendipine from L-type calcium channel dihydropyridine (nifedipine) binding site in rat brain 10 uM measured after 90 mins by scintillation counting method

## N#Cc1cc(S(=O)(=O)Nc2ncns2)ccc1Oc1ccc(-c2cccc(C(F)(F)F)c2)cc1-c1ccnc(CNCCC2CCNCC2)c1
[1]
  fraction unbound: 0.00497
[2]
  clearance: 17.8 mL/min/kg
[3]
  CL: 44 mL/min/kg
[4]
  CL renal at 1 h: 0.0322 mL/min/kg
[5]
  fraction unbound at 2 µM: 0.003
Rattus norvegicus [6]
  inhibition: 5%
[7]
  CL free: 30218 mL/min/kg
[8]
  pIC50: 6.50 to 6.51
[9]
  inhibition: 48%
[10]
  pIC50: 4.59 to 5.00
Homo sapiens [11]
  inhibition: 92%
[12]
  clearance: 178 mL/min/kg
[13]
  dose excreted at 1 h: 74%
[14]
  inhibition: 23%
[15]
  fraction unbound: 0.00374
[16]
  Activity: 2%
Homo sapiens [17]
  inhibition: 35%
[18]
  inhibition: -8%
Monoamine oxidase
  inhibition at 10 µM: 16%
[19]
  Activity: -49%
[20]
  inhibition: 46%
[21]
  Activity: -7%
[22]
  inhibition: 15%
[23]
  Activity: -34%
[24]
  fraction unbound at 2 µM: 0.002
[25]
  inhibition: 40%
[26]
  fraction unbound: 0.00281
[27]
  inhibition: 24%
[28]
  half-life: 12.6 min
[29]
  Activity: -4%
Rattus norvegicus [30]
  inhibition: 31%
